Counter-ions that a name gives are not always drawn.

In the experiment the test system is Nrf2 activation in KeratinoSens cells. The experiment in a line: KeratinoSens reporter gene assay. The conditions noted are these: 6 h. The experiment is classed as cell-based. The method in brief:
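KeratinoSens ARE-luciferase cells (passage ≤22) plated at 1.0 × 10^4 per well in triplicate; after 24 h switched to DMEM with 1% FBS, no geneticin. Wortmannin 500 nM added 1 h before test compound at 250 μM; DMF 50 μM as positive control; DMSO ≤0.1%. After 6 h, Alamar Blue (4 h, 37°C), then luciferase read as fold over DMSO. Three independent experiments in triplicate.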
In general terms: A reporter such as luciferase makes a cellular process visible.

On to `COC[C@H]1OC(=O)c2coc3c2[C@@]1(C)C1=C(C3=O)[C@@H]2CCC(=O)[C@@]2(C)C[C@H]1OC(C)=O` [Wortmannin], for which the “effect on Iso-induced Nrf2 activation” value (Wortmannin 500 nM added 1 h before Iso 250 μM) is reported as “partially inhibited”. In the case of `COC(=O)/C=C/C(=O)OC` [DMF, Dimethyl fumarate], the “Nrf2 activation (luciferase induction)” value (Iso 250 μM, DMF 50 μM) is reported as “induced Nrf2 activation”.
